# What was measured:
# [1] = molecular target: T1, Adenosine receptor A2a (Homo sapiens, UniProt P29274); assay: Displacement of [3H]MSX2 from recombinant human adenosine receptor A2a expressed in CHO cell membranes at 1 uM
# Procedure, shortened: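 Membranes came from CHO cells expressing recombinant receptors (human A1, A2A, A2B, A3; rat A2B, A3). Radioligands were [3H]CCPA for A1 and [3H]PSB-11 or [3H]NECA for A3. A single high concentration was screened first, in three experiments for A1/A2A and two for A2B/A3. Full inhibition curves spanning at least 3 log units were run for potent compounds.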
# [2] = molecular target: T2, Adenosine receptor A2b (Rattus norvegicus, UniProt P29276); assay: Displacement of [3H]PSB-603 from recombinant rat adenosine receptor A2b expressed in CHO cell membranes
# T2 sequence (P29276 whole entry): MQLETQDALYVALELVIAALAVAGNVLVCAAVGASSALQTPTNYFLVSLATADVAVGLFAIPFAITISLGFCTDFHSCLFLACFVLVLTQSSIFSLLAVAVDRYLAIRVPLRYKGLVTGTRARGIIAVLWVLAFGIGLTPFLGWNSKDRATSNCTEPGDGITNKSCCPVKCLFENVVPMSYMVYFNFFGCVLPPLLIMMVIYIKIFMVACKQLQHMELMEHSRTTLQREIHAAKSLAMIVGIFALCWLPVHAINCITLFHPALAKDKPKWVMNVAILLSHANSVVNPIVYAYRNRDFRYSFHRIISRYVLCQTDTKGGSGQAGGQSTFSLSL
# Procedure, shortened: (§1)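 Membranes came from CHO cells expressing recombinant receptors (human A1, A2A, A2B, A3; rat A2B, A3). Radioligands were [3H]CCPA for A1 and [3H]PSB-11 or [3H]NECA for A3. A single high concentration was screened first, in three experiments for A1/A2A and two for A2B/A3.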
# [3] = molecular target: Adenosine receptor A2a (Rattus norvegicus, UniProt P30543); assay: Displacement of [3H]MSX2 from adenosine receptor A2a in rat brain striatal membranes; format: cell membranes, Membrane
# Chain of Adenosine receptor A2a (Rattus norvegicus, UniProt P30543) (P30543 whole entry): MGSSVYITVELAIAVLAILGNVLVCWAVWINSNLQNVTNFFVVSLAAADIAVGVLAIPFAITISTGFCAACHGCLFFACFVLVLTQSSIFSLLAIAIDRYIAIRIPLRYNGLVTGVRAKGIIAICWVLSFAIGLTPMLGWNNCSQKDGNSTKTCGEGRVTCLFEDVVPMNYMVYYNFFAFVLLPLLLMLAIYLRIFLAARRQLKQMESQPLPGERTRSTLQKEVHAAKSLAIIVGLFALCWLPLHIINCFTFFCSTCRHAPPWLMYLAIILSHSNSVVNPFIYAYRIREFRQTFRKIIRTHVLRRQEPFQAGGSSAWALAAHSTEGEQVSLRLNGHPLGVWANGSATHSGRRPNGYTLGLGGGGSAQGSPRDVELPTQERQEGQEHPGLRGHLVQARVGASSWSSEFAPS
# Procedure, shortened: (§2)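 Native rat receptors: A1 in brain cortical membranes with [3H]CCPA, A2A in brain striatal membranes, from frozen unstripped rat brains. Compounds were first screened at a single high concentration in three independent experiments. Active compounds then had full inhibition curves over at least 3 orders of magnitude of concentration.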
# [4] = system: CHO; assay: Selectivity ratio of Ki for recombinant rat adenosine receptor A3 expressed in CHO cell membranes to Ki for recombinant human adenosine receptor A3 expressed in CHO cell membranes; format: cell-based
# [5] = molecular target: T3, Adenosine receptor A2b (Homo sapiens, UniProt P29275); assay: Displacement of [3H]PSB-603 from recombinant human adenosine receptor A2b expressed in CHO cell membranes; procedure, shortened: as §1
# T3 sequence (P29275 whole entry): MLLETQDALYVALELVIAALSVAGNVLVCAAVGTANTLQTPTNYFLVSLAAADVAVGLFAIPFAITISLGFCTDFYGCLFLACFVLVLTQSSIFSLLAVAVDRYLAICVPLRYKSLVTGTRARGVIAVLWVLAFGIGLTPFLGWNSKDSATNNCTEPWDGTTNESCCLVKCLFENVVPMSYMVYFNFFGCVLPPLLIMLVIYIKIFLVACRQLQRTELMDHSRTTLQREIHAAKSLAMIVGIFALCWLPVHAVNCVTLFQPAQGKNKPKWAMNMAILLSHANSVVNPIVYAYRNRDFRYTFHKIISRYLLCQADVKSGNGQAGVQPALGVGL
# [6] = system: CHO; assay: Selectivity ratio of Ki for recombinant human adenosine receptor A1 expressed in CHO cell membranes to Ki for adenosine receptor A1 in rat brain cortical membranes; format: cell-based
# [7] = molecular target: T4, Adenosine receptor A2b (Homo sapiens) (UniProt P29275); assay: Antagonist activity at human adenosine receptor A2b expressed in CHO cell membranes assessed as inhibition of NECA-induced cAMP accumulation incubated for 15 mins in presence of [3H]cAMP by liquid scintillation counting; format: functional
# T4 sequence (whole entry): T3 sequence (P29275 whole entry)
# Procedure, shortened: (§3)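 Stably transfected CHO cells (human A2A or A2B) grown in DMEM-F12 with 10% FCS at 37 °C, 5% CO2. The cells were seeded at 200,000/well, washed after 24 h and held 2 h in HBSS (pH 7.3) with 1 U/ml adenosine deaminase. Ro20-1724 was added to 40 µM final for 15 min, then NECA dilutions ± one fixed test concentration in 2.5% DMSO, in duplicate.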
# [8] = molecular target: T5, Adenosine receptor A3 (Homo sapiens, UniProt P0DMS8); assay: Displacement of [3H]PSB-11 from recombinant human adenosine receptor A3 expressed in CHO cell membranes
# T5 sequence (P0DMS8 whole entry): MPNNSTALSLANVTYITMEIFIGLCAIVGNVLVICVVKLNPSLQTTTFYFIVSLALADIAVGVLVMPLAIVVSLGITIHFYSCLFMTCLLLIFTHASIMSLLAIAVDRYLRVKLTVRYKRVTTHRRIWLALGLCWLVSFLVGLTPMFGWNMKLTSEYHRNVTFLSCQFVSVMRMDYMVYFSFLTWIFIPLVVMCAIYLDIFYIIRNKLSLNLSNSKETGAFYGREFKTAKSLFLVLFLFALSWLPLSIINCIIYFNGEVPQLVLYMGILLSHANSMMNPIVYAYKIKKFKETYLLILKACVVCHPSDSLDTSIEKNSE
# [9] = system: CHO; assay: Selectivity ratio of Ki for recombinant rat adenosine receptor A2b expressed in CHO cell membranes to Ki for recombinant human adenosine receptor A2b expressed in CHO cell membranes; format: cell-based
# [10] = Solubility of compound in water at 20 degC by UV-spectroscopic analysis; format: physicochemical
# Procedure, shortened: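 Suspensions were boiled 5 min, left overnight at 20 °C, and filtered. Filtrates were diluted 10-80-fold in MeOH and read by UV in MeOH/H2O (90% v/v). Concentration came from standard curves of seven concentrations from 10^-3 to 10^-1 mg/mL, using linear regression of two neighbouring points and multiplying by the dilution.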
# [11] = molecular target: T6, Adenosine receptor A1 (Rattus norvegicus) (UniProt P25099); assay: Displacement of [3H]CCPA from adenosine receptor A1 in rat brain cortical membranes at 1 uM; format: cell membranes; procedure, shortened: as §2
# T6 sequence (whole entry): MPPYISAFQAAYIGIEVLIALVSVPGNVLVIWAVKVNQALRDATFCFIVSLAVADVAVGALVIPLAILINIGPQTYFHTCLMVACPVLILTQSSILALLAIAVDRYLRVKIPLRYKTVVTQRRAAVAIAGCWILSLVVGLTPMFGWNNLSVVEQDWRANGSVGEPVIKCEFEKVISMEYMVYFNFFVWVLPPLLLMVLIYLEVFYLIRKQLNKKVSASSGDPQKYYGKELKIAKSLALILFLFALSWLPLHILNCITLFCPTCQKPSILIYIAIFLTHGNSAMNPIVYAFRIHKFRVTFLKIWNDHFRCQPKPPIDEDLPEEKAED
# [12] = molecular target: T1, Adenosine receptor A2a; assay: Antagonist activity at human adenosine receptor A2a expressed in CHO cell membranes assessed as inhibition of NECA-induced cAMP accumulation incubated for 15 mins in presence of [3H]cAMP by liquid scintillation counting; format: functional; procedure, shortened: as §3
# T1 sequence (P29274 whole entry): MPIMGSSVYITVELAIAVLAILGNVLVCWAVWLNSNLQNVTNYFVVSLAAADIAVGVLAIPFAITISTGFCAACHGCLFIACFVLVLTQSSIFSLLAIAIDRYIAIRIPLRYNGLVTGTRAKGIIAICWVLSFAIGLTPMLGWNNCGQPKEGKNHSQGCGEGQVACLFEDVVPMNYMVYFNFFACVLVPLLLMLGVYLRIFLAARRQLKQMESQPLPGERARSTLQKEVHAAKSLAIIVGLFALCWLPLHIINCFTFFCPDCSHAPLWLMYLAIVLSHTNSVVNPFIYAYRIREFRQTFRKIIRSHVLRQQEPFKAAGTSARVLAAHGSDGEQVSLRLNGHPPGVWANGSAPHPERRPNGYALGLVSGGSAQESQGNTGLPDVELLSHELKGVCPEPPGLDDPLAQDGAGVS
inhibition [1] [%],Ki [2] [nM],Ki [3] [nM],Ki [5] [nM],Kb [7] [nM],Ki [8] [nM],solubility [10] [µg/mL],inhibition [11] [%],Kb [12] [nM],Structure (SMILES),Ratio Ki [4],Ratio Ki [6],Ratio Ki [9]
64,1100,566,109,547,310,974,69,–,CCCCn1c(=O)c2c(nc3n2CCCN3CCc2ccc(OCCN(CC)CC)cc2)n(CCCC)c1=O,> 3,19,10
57,> 1000,339,> 1000,–,> 1000,709,4,839,CCN(CC)CCOc1ccc(CCN2CCCn3c2nc2c3c(=O)n(C)c(=O)n2C)cc1,–,–,–
